19 compounds from ChEMBL document CHEMBL1129624, “10-substituted 11-oxygenated (R)-aporphines: synthesis, pharmacology, and modeling of 5-HT1A receptor interactions” (J Med Chem, 1996) can be followed below.

SMILES strings stand for the structures. Bounds are passed on as bounds.

Test [1] addresses T1, 5-hydroxytryptamine receptor 1A (Rattus norvegicus, UniProt P19327).
T1 sequence (P19327 whole entry): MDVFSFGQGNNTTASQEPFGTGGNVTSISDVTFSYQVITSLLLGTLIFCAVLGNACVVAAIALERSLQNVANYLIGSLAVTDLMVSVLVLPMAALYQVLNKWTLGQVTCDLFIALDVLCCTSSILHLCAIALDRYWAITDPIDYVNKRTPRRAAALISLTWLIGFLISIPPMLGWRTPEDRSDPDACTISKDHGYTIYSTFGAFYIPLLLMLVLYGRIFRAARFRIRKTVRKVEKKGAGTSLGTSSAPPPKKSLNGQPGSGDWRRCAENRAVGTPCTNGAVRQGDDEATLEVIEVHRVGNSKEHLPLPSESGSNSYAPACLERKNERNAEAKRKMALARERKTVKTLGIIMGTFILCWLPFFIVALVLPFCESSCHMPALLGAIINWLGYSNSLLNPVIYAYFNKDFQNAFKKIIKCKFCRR
As to the kind of experiment: In vitro affinity at 5-hydroxytryptamine 1A receptor of rat hippocampus by [3H]8-OH-DPAT displacement. It counts as tissue-based. An outline of the steps:
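Incubation in 50 mM Tris–HCl pH 7.4 containing 2.0 mM CaCl2, 1.0 mM MgCl2, 1.0 mM MnCl2 and 5.7 mM ascorbic acid, 45 min at 37 °C. Nonspecific binding defined with 100 μM 5-HT·HCl. Otherwise run as in an earlier report.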

Test [2] addresses T2, D(1A) dopamine receptor (Rattus norvegicus, UniProt P18901). As to the kind of experiment: In vitro affinity at Dopamine receptor D1 of rat striatum by [3H]SCH-23390 displacement. It counts as tissue-based.
Test [3] concerns the target T3, D(2) dopamine receptor (Homo sapiens, UniProt P14416). As to the kind of experiment: In vitro affinity at human cloned Dopamine receptor D2A by [3H]-raclopride displacement.
Test [4] concerns Rattus norvegicus. As to the kind of experiment: In vivo effect on 5-hydroxytryptophan (5-HTP) accumulation following decarboxylase inhibition was investigated on striatum of reserpine-pretreated rats. It counts as functional. An outline of the steps:
(§1)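 Rats pretreated with reserpine (5 mg/kg sc) 18–20 h before. Single sc doses of test agent in saline, sometimes with a few drops of glacial HOAc. Decarboxylase then blocked with NSD1015 (117 mg/kg sc). DOPA and 5-HTP measured in dissected brain regions by HPLC with electrochemical detection. Values given as percent of saline controls, n = 2–4. Statistics by one-way ANOVA with Fisher's PLSD.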

Test [5] deals with Rattus norvegicus. Kind of test: In vivo effect on 5-hydroxytryptophan (5-HTP) accumulation following decarboxylase inhibition was tested on limbic forebrain of reserpine-pretreated rats. The class given is functional, Limbic system. An outline of the steps:
as §1

Test [6] concerns Rattus norvegicus. As to the kind of experiment: In vivo effects of single doses on dihydroxyphenylalanine (DOPA) accumulation following decarboxylase inhibition was investigated on limbic forebrain of reserpine-pretreated rats. It counts as functional, Limbic system. The method, boiled down:
as §1

For test [7], the system named is Rattus norvegicus. Kind of test: In vivo effects on 5-hydroxytryptophan (5-HTP) accumulation following decarboxylase inhibition was tested on cortex of reserpine-pretreated rats. It counts as functional. An outline of the steps: as §1
The subject of test [8] is Rattus norvegicus. Kind of test: In vivo effects on dihydroxyphenylalanine (DOPA) accumulation following decarboxylase inhibition was tested on cortex of reserpine-pretreated rats. The class given is functional. The method, boiled down: as §1
The subject of test [9] is Rattus norvegicus. Kind of test: In vivo effects on dihydroxyphenylalanine (DOPA) accumulation following decarboxylase inhibition was tested on striatum of reserpine-pretreated rats. It counts as functional. The method, boiled down:
as §1

The target in test [10] is T3, D(2) dopamine receptor. As to the kind of experiment: In vitro affinity at human cloned Dopamine receptor D2A by [3H]raclopride displacement.
Test [11] has as its target T2, D(1A) dopamine receptor. As to the kind of experiment: In vitro affinity at Dopamine receptor D1 of rat striatum by [3H]SCH-23,390 displacement. It counts as tissue-based.
Test [12] deals with Rattus norvegicus. Kind of test: In vivo effect on dihydroxyphenylalanine (DOPA) accumulation following decarboxylase inhibition was tested on cortex of reserpine-pretreated rats. The class given is functional. The method, boiled down: as §1
In test [13] the test system is Rattus norvegicus. Kind of test: In vivo effect on dihydroxyphenylalanine (DOPA) accumulation following decarboxylase inhibition was tested on striatum of reserpine-pretreated rats. The class given is functional. The method, boiled down:
as §1

T2 sequence (P18901 whole entry): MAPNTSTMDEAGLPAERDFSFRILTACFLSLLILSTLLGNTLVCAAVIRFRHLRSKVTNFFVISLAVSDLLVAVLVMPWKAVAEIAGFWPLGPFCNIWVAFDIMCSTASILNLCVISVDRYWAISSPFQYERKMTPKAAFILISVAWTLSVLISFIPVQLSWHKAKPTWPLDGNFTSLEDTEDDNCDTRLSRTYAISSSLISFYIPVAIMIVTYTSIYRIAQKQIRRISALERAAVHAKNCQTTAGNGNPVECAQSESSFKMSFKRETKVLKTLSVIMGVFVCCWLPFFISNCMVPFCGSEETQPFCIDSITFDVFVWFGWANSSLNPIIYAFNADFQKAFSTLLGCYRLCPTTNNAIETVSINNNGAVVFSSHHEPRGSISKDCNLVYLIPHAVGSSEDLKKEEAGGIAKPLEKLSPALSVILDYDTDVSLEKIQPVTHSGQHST
T3 sequence (P14416 whole entry): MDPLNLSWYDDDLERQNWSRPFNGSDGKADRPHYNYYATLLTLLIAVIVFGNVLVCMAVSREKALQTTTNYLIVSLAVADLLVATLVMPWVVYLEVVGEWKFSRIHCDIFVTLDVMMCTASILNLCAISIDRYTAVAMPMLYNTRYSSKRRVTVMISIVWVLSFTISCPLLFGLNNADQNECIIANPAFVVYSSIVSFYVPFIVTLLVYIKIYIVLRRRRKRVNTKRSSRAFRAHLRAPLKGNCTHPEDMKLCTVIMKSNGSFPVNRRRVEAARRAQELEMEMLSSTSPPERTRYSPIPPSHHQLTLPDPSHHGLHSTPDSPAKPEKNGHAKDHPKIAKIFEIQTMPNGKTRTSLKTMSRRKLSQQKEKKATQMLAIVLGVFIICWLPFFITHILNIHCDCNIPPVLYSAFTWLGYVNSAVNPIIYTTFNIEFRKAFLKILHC

As usually defined, the Ki is a measure of affinity in units of concentration, obtained from inhibition or displacement. Low readings indicate tighter binding, high ones weaker binding. In the case of `CCc1ccc2c(c1O)-c1cccc3c1[C@@H](C2)N(C)CC3`, the Ki in test [1] was found to be 9.2 nM; at D(1A) dopamine receptor [2] it was 782 nM; at D(2) dopamine receptor [3], 2050 nM.

Regarding `Cc1ccc2c(c1O)-c1cccc3c1[C@@H](C2)NCC3`, the Ki in [1] was 3.2 nM; on D(1A) dopamine receptor [2], 23800 nM; at D(2) dopamine receptor [3] it was more than 10000 nM. For the same compound, the Accumulation in the test on Rattus norvegicus [4] was 47; with Rattus norvegicus [5] it was 37; with Rattus norvegicus [6] it was 85; with Rattus norvegicus [7], 40; in the test on Rattus norvegicus [8] it was 93; in the test with Rattus norvegicus [9], 78.

As for `COc1c(C)ccc2c1-c1cccc3c1[C@@H](C2)NCC3`, the Ki was 12.6 nM in test [1], 4710 nM on D(2) dopamine receptor [10] and more than 5000 nM on D(1A) dopamine receptor [11].

With `CCCN1CCc2cccc3c2[C@H]1Cc1ccc(C)c(OC)c1-3`, the Ki was 10.8 nM in test [1], more than 2000 nM on D(1A) dopamine receptor [2] and 238 nM on D(2) dopamine receptor [3].

As for `COc1c(-c2ccco2)ccc2c1-c1cccc3c1[C@@H](C2)N(C)CC3`, the Ki in test [1] amounted to 995 nM; at D(2) dopamine receptor [10], 582 nM; at D(1A) dopamine receptor [11] it was 14000 nM.

Turning to `COc1c(C)ccc2c1-c1cccc3c1[C@@H](C2)N(Cc1ccccc1)CC3`, the Ki at D(2) dopamine receptor [10] and on D(1A) dopamine receptor [11] was more than 5000 nM in each case.

Regarding `CN1CCc2cccc3c2[C@H]1Cc1ccc(-c2ccccc2)c(O)c1-3`, the Ki is 1090 nM in test [1], 9400 nM at D(1A) dopamine receptor [2] and more than 1000 nM on D(2) dopamine receptor [3].

On to `CCCN1CCc2cccc3c2[C@H]1Cc1ccc(C)c(O)c1-3`, for which the Ki in [1] was 12.3 nM; on D(1A) dopamine receptor [2], more than 2000 nM; at D(2) dopamine receptor [3], 249 nM. Further, the Accumulation was 104 with Rattus norvegicus [4]; 104 in the test with Rattus norvegicus [5]; 81 in the test on Rattus norvegicus [6]; 102 in the test with Rattus norvegicus [7]; 116 with Rattus norvegicus [8]; 72 in the test on Rattus norvegicus [9].

As to `CCCN1CCc2cccc3c2[C@H]1Cc1ccc(OS(=O)(=O)C(F)(F)F)c(OC)c1-3`, the values for the Ki (in [1]; on D(1A) dopamine receptor [2]; at D(2) dopamine receptor [3]) were 3300 nM, more than 2000 nM and 403 nM, respectively.

On to `COc1c(C(C)=O)ccc2c1-c1cccc3c1[C@@H](C2)N(C)CC3`, for which the Ki in test [1] worked out at 150 nM; on D(2) dopamine receptor [10], 2980 nM; on D(1A) dopamine receptor [11], 4820 nM.

On to `CC(=O)c1ccc2c(c1O)-c1cccc3c1[C@@H](C2)N(C)CC3`, for which the Ki on D(1A) dopamine receptor [2] came out at 4620 nM; at D(2) dopamine receptor [3] it was 2760 nM.

As for `CCc1ccc2c(c1OC)-c1cccc3c1[C@@H](C2)N(C)CC3`, the values for the Ki (in test [1]; at D(1A) dopamine receptor [2]; at D(2) dopamine receptor [3]) were 17.5 nM, 1030 nM and 411 nM, respectively.

With `C=Cc1ccc2c(c1OC)-c1cccc3c1[C@@H](C2)N(C)CC3`, the Ki in test [1] is 108 nM; at D(2) dopamine receptor [10] it was 1750 nM; on D(1A) dopamine receptor [11] it was 1440 nM.

Take `COc1c(C)ccc2c1-c1cccc3c1[C@@H](C2)N(C)CC3`: the Ki in [1] worked out at 7.5 nM; at D(1A) dopamine receptor [2], 393 nM; on D(2) dopamine receptor [3] it was 248 nM.

As to `COc1c(C)ccc2c1-c1cccc3c1[C@@H](C2)N(C(C)C)CC3`, the Ki is 640 nM in test [1], more than 5000 nM on D(1A) dopamine receptor [2] and more than 1000 nM on D(2) dopamine receptor [3].

Turning to `Cc1ccc2c(c1O)-c1cccc3c1[C@@H](C2)N(Cc1ccccc1)CC3`, the Ki is 772 nM in [1], more than 5000 nM at D(1A) dopamine receptor [2] and more than 1000 nM on D(2) dopamine receptor [3].

For the compound `COc1c(OS(=O)(=O)C(F)(F)F)ccc2c1-c1cccc3c1[C@@H](C2)N(C)CC3`, the Ki in [1] is 1620 nM; on D(1A) dopamine receptor [2], more than 2000 nM; on D(2) dopamine receptor [3], 1040 nM.

On to `Cc1ccc2c(c1O)-c1cccc3c1[C@@H](C2)N(C(C)C)CC3`, for which the Ki in [1] is 241 nM; at D(1A) dopamine receptor [2], more than 10000 nM; at D(2) dopamine receptor [3], more than 1000 nM.

Take `Cc1ccc2c(c1O)-c1cccc3c1[C@@H](C2)N(C)CC3`: the Accumulation in the test with Rattus norvegicus [4] stood at 70; with Rattus norvegicus [5] it was 58; with Rattus norvegicus [12], 100; in the test on Rattus norvegicus [13] it was 90; in the test with Rattus norvegicus [6], 84; in the test on Rattus norvegicus [7] it was 72.
